According to ChEMBL document CHEMBL4342473, “Lead Optimization of Benzoxazolone Carboxamides as Orally Bioavailable and CNS Penetrant Acid Ceramidase Inhibitors” (J Med Chem, 2020):
Active and inactive are the calls of the source. The rule behind the calls is not given here.

What was measured:
[1] = molecular target: T1, Monoglyceride lipase (Homo sapiens) (UniProt Q99685); assay: Inhibition of recombinant human MAGL at 1 to 10 uM using 4-nitrophenylacetate as substrate preincubated for 5 mins followed by substrate addition and measured after 10 mins by colorimetric method
T1 sequence (whole entry): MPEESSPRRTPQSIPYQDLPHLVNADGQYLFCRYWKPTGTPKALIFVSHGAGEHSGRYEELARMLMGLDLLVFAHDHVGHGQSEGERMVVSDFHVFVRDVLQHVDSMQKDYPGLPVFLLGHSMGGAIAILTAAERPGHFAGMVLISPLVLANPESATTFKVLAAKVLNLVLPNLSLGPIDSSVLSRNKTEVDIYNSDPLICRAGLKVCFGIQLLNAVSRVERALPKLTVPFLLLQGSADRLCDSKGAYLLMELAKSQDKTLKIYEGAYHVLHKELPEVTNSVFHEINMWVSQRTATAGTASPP

[2] = Unbound plasma concentration in twitcher mouse model of Krabbe's disease at 90 mg/kg, ip administered once daily for 20 days measured 1 hr post-last dose; format: ADME, organism-based; conditions: in vivo
In short: (§1)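 Twitcher mice dosed i.p. once daily for 20 days, sacrificed 1 h after last dose (day 20); drug measured in plasma and brain; unbound levels from unbound fractions (mean of two technical replicates); N = 3 males + 3 females per group.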

[3] = Unbound plasma concentration in twitcher mouse model of Krabbe's disease at 30 mg/kg, ip administered once daily for 20 days measured 1 hr post-last dose; format: ADME, organism-based; conditions: in vivo; in short: as §1
[4] = molecular target: T2, Acid ceramidase (Homo sapiens, UniProt Q13510); assay: Time-dependent inhibition of human acid ceramidase expressed in HEK293 cells using Rbm14-12 as substrate by fluorescence assay; format: cell-based
T2 sequence (Q13510 whole entry): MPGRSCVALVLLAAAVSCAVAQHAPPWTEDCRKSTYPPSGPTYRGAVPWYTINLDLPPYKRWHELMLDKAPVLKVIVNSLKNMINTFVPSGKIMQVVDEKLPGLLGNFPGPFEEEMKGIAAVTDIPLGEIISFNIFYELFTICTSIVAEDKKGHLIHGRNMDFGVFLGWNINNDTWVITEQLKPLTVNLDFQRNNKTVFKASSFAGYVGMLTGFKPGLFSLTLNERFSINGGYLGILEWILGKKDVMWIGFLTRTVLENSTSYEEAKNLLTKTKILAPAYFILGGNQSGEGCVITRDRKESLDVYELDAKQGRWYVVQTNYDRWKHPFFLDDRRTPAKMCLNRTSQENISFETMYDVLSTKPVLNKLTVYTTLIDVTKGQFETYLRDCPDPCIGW
In short: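 hAC-enriched lysates with fluorogenic substrate Rbm 14-12; vehicle 1% DMSO; time-dependent inhibition analysed for ki/KI and ki; two independent experiments, each in two technical replicates.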

[5] = Ratio of unbound drug level in brain of C57BL/6J/129SvEV mouse model of Gaucher's disease at 90 mg/kg, ip administered once daily for 14 days measured 1 hr post-last dose to EC50 for inhibition of acid ceramidase in Krabbe's disease patient-derived primary fibroblasts; format: organism-based; conditions: in vivo
In short: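 Gaucher-model 4L;C* mice (N = 4–8, mixed sexes) got 30 or 90 mg kg–1 i.p. once daily for 14 days from postnatal day 5 and were sacrificed 1 h after the day-14 dose. Compound levels were measured in plasma and brain, and unbound brain level came from brain fraction unbound (two technical replicates). The reference EC50 was from Krabbe patient primary fibroblasts incubated 2 h across concentrations (two independent experiments, duplicates).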

## CC(C)CNC(=O)n1c(=O)oc2cc(C3CCN(C)CC3)ccc21
[1]
  inhibition: inactive
[2]
  Cp(f): 520 nM
[3]
  Cp(f): 110 nM
[4]
  kinact: 0.15 min⁻¹
[5]
  Ratio: 6.4
